High-throughput results (PubChem BioAssay)
The list is not random: actives were taken first. Their share in the collection is about 0.72%.
GSK3B inh – human GSK3beta kinase inhibitors, primary screen, biochemical, cell-free homogeneous, HTS. Glycogen synthase kinase-3 beta (Homo sapiens), P49841. GST-GSK3beta kinase, ADP-Glo luminescence, 60 min; active compounds read low. activity score (negative = inhibition), % at 10 µM. hit rate 0.038% among 300,000. AID 2097, 2009;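 active means more than half of replicate wells score below -50%, meaning over 50% inhibition versus plate controls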
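Test system: GST-fused GSK3beta enzyme, cell-free | Quantity: 1.6 ng GST-GSK3beta enzyme per well | Reagent: 25 µM ATP with peptide substrate | Schedule: 60 min enzyme reaction, room temperature | Signal: Luminescent ADP-Glo measurement of ADP formed | Read-out basis: Score relative to plate controls | Control set: DMSO and 20 µM GW8510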
STK33 kinase inh – inhibitors of purified STK33 kinase, primary screen, biochemical, ADP-Glo luminescence, homogeneous, cell-free; Serine/threonine-protein kinase 33 (Homo sapiens), Q9BYT3; MBP phosphorylation; inhibition, % at 10 µM; hit rate 0.073% among 320,000; AID 2661, 2010;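 active means inhibition at or above 25%, using the most active replicate where run in duplicate; inactive means inhibition below 25%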
Target sequence (Q9BYT3 whole entry, looked up): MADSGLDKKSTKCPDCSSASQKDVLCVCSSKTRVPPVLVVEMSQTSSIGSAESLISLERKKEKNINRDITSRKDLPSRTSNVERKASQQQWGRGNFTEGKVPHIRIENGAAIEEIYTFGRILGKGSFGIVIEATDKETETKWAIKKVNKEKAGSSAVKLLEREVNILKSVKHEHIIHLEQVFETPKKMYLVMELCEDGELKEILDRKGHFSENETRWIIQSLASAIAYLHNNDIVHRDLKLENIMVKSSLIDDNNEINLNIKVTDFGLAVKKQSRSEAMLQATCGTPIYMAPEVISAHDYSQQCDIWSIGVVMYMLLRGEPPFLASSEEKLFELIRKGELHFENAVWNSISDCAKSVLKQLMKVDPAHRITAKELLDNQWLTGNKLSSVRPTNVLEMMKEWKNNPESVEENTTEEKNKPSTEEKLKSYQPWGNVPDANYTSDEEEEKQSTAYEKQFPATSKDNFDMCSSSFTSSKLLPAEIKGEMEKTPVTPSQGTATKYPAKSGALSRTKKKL
CR mimetic SO – reduction of superoxide in aged yeast, primary screen, HTS. S. cerevisiae aged cells, superoxide DHE fluorescence; active compounds read low. hit rate 0.18% among 330,000. superoxide response (% of plate mean), % at 10 µM;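 active means superoxide response under a set limit, about three screen SD below normal, cut at about 65% in these data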;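 further: yeast aged for seven days with compound at 30 °C before DHE staining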
AI-2 QS modul – Vibrio harveyi AI-2 quorum sensing modulators, primary screen, JMH597 strain, luminescence/OD600 ratio. Vibrio harveyi JMH597 AI-2 luminescence/OD600 ratio, 9 h; active compounds read low; strain lacks LuxN and CqsS sensors; 0 = neutral-control median. activity change, % at 7.5 µM. hit rate 0.4% among 300,000. AID 2094, 2009; in the data active means activity change below about -75%, passing the limit was not always enough;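 further: luminescence divided by OD600 gain over 9 h not by final OD600 alone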
PolyA inhibitor – polyadenylation inhibitors in yeast reporter cells, primary screen, luminescence, S. cerevisiae; AID 1875, 2009; activity score, % at 12 µM; hit rate 0.02% among 300,000; S. cerevisiae SKY197-pL101 polyadenylation reporter, beta-gal luminescence; efflux-impaired pdr1/pdr3 knockout yeast; score 100 = 6 SD above DMSO;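 active means lowest replicate activity score at least 50, where 100 means six control SD above control mean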;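 further: yeast exposed to compound for 9 h at 30 °C; higher score means more reporter readthrough which indicates perturbed polyadenylation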
GSK3A inh – blockers of GSK3A enzyme activity – biochemical, luminescence, cell-free homogeneous, HTS, primary screen; hit rate 0.1% among 320,000; inhibition, % at 10 µM; Glycogen synthase kinase-3 alpha (Homo sapiens), P49840; GSK-3 alpha kinase, ADP-Glo luminescence, 60 min; AID 2650, 2010;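 active means more than half of replicates show inhibition above 20%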;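 further: GST-tagged GSK-3 alpha with peptide substrate and 25 µM ATP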
JMH597 growth – Vibrio harveyi growth inhibition, confirmation, counter-screen for AI-2 quorum sensing project, JMH597 strain, OD600 absorbance. shares compounds with AI-2 QS modul. growth inhibition, % at 7.5 µM. AID 2726, 2010. 9 h; lacks LuxN and CqsS sensors. hit rate 1% among 750;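 active means every replicate shows growth inhibition above 50%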
BB721 lum counter – luminescence inhibition in constitutive-on V. harveyi, confirmation, counter-screen for LuxS inhibitor project, strain BB721, luminescence readout | shares compounds with AI-2 QS modul | Vibrio harveyi BB721 luminescence, 9 h | inhibition, % at 7.5 µM | hit rate 95% among 750 | AID 2727, 2010;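 active means inhibition above about 80% in every replicate, not just on average, limit read from the data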
BB721 growth – growth inhibition of V. harveyi BB721, confirmation, cytotoxicity control for AI-2 quorum sensing inhibitors, strain BB721, absorbance OD600; shares compounds with AI-2 QS modul; Vibrio harveyi BB721 growth, 9 h; growth inhibition, % at 7.5 µM; hit rate 3% among 750;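 active means every replicate shows growth inhibition above 50%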
JMH597 AI-2 mod – Vibrio harveyi AI-2 signaling luminescence modulation – JMH597 strain, confirmation. shares compounds with AI-2 QS modul. Vibrio harveyi JMH597 AI-2 quorum sensing luminescence, 9 h; luxN and CqsS knockout, AI-2 only. inhibition, % at 7.5 µM. hit rate 97% among 750. AID 2736, 2010;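 active means every replicate shows more than 75% inhibition of signal versus neutral control wells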
Numbers stand for hits; 0 = inactive; ? = inconclusive; - = not tested or not shown.

SMILES	GSK3B inh	STK33 kinase inh	CR mimetic SO	AI-2 QS modul	PolyA inhibitor	GSK3A inh	JMH597 growth	BB721 lum counter	BB721 growth	JMH597 AI-2 mod
Cc1cccc2sc(NC(=O)CN3C(=O)c4ccccc4C3=O)nc12	0	0	0	-84.5	0	0	0	94.1	0	96.5
Cc1ccc(N(CC(=O)N(C)Cc2ccccc2)S(C)(=O)=O)cc1C	0	0	0	0	0	0	-	-	-	-
CCc1ccc(OCC(=O)Nc2ccc(S(=O)(=O)Nc3ccccn3)cc2)cc1	0	0	0	-85	0	0	0	89	0	96
Cc1ccc(C(=O)CSc2nnc(-c3c[nH]c4ccccc34)o2)cc1	0	0	0	0	0	0	-	-	-	-
Clc1cccc(CSc2nnc(-c3c[nH]c4ccccc34)o2)c1	0	0	0	-87.8	0	0	0	93.1	0	95.3
c1ccc(-c2ccc(-c3cnc4n3CCCCC4)cc2)cc1	0	0	0	-85.7	0	0	0	84.1	0	90.0
Cc1ccc(C)c(-n2c(-c3csc(C)c3C)n[nH]c2=S)c1	0	0	0	0	0	0	-	-	-	-
Cc1cc(C)n(CCCNC(=O)c2ccc(C)c(S(=O)(=O)N3CCOCC3)c2)n1	0	-	0	0	0	0	-	-	-	-
Cc1ccc(S(=O)(=O)c2ccc(C)cc2)cc1	0	0	0	-92	0	0	0	98	0	100
Cc1ccc(S(=O)(=O)N2CC=C(C(=O)NC3CCCC3)CC2)cc1	0	0	0	0	0	0	-	-	-	-
Cc1ccc(C)c(NC(=O)Cn2cnc3c(oc4ccccc43)c2=O)c1	0	0	0	0	0	0	-	-	-	-
COc1cc(/C=N/NC(=O)Cn2nnc3ccccc32)ccc1O	0	0	0	-87	0	-	0	94	0	96
CCOC(=O)[C@H]1[C@H]2COc3ccc(OC)cc3[C@@H]2N2C(=O)CN(Cc3ccccc3)C(=O)[C@@]12C	-	0	0	-	-	0	-	-	-	-
CSc1ccc(S(=O)(=O)N2CCC(C(=O)NCc3ccco3)CC2)cc1	0	0	0	-90	0	0	0	0	0	100
Cc1ncc([N+](=O)[O-])n1CC(=O)Nc1ccc(Cl)cc1	0	0	0	0	0	0	-	-	-	-
CC(C)c1ccc(/C=C(\NC(=O)c2ccccc2)C(=O)NCCCN2CCOCC2)cc1	0	0	0	0	0	0	-	-	-	-
O=C(Cc1ccc(Cl)cc1)N/N=C/c1cccs1	0	0	0	?	0	0	0	89.2	0	90.2
Cc1cc(NS(=O)(=O)c2ccc(NC(=O)COc3cc(C)c(Cl)c(C)c3)cc2)no1	-	0	0	-	-	0	-	-	-	-
CN1CC(=O)N(CC(=O)Nc2ccc(Cl)c(C(F)(F)F)c2)C1=O	0	0	0	-95.6	0	0	0	99.1	0	99.3
COc1ccc(C(=O)NCc2nnc(SCC(=O)N3CCCC3)o2)cc1OC	0	0	0	0	0	0	-	-	-	-
CCCCNC(=O)COC(=O)c1ccc(NS(=O)(=O)c2ccc3c(c2)OCCO3)cc1	0	0	0	-92.4	0	0	0	97.5	0	99.3
Cc1ccc(C(=O)N2CCN(c3ccc(NC(=O)COc4ccccc4C)cc3)CC2)cc1	0	0	0	0	0	0	-	-	-	-
CC1=C(C(=O)OC2CCCCC2)C(c2ccc(N(C)C)cc2)NC(=O)N1 (stereo not given)	0	0	0	0	0	0	-	-	-	-
Cc1ccc(Oc2ccc(NC(=O)CSc3n[nH]c(N)n3)cc2)cc1	0	0	0	-94	0	0	0	95	0	98
